Ecoli rRNA inh: reduced GFP signal of wild-type E. coli, primary screen, bacterial rRNA inhibitor project, GFP/RFP fluorescence, OD600, single point | E. coli WT GFP vs humanized-ribosome RFP mutants, 24 h; stronger effect = lower value; DMSO median 0, no signal -100 | GFP signal change (wild-type ribosome), % (no concentration beside the values) | actives 1.6% (n = 350,000);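 active = significant combined selectivity score with lowered wild-type GFP, culture density cut under 30%, mutant RFP and density less affected; inactive = any of these conditions unmet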
miR122 inh: miR-122 Renilla sensor signal increase in Huh7, primary screen, miR-122 inhibitor project, cell-based, single point, plate reader; Huh7 miR-122 Renilla luciferase sensor, 48 h; neutral wells = 0, positive control = 100; activation (reporter increase), % at 12.5 µM; actives 0.3% (n = 340,000); AID 602342, 2012;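 active = mean replicate activation score at least 90 and every replicate individually at or above 90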;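 note: higher luciferase means less miR-122 activity so hits act as miR-122 inhibitors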
FN deposition inh: inhibitors of fibronectin matrix deposition, primary screen, AH1F cells, Alexa488-fibronectin fluorescence, plate reader; AH1F fibroblasts, overnight; inhibition, % at 12.6 µM; actives 0.086% (n = 350,000); AID 743247, 2014;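 active = mean inhibition across replicates of 30% or more, regardless of how many single replicates reach that level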;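 note: positive control wells lacked labelled fibronectin entirely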
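Material – AH1F fibroblast monolayer, labelled fibronectin deposition · Reagent – labelled fibronectin 24 nM · Timing – 1 h adhesion, overnight exposure · Measured by – fluorescence at 485 nm excitation, 525 nm emission · Read-out – inhibition of fibronectin deposition signal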
HIV Env fusion: inhibitors of HIV-1 Env-driven cell-cell fusion, primary screen, HeLa-JRFL effector, CEM21 target cells, luciferase; AID 651610, 2012; inhibition, % at 12.3 µM; actives 1.1% (n = 360,000);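 active = mean replicate inhibition score of at least 50 and every replicate individually at or above 50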;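 note: 0% = plate neutral controls and 100% = maraviroc near 300 nM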
Vif inh: HIV Vif self-association inhibitors, primary screen, imaging, HEK293T, single point; HEK293T cells, Vif self-association by quenched fluorescence, 24 h; inhibition, % at 7.49 µM; actives 0.35% (n = 340,000); in the data active = inhibition above about 50%, passing the limit was not always enough
S100A4 inh HTS: inhibitors of S100A4-myosin IIA peptide binding, primary screen, biochemical, fluorescence polarization, TAMRA-MyoIIA peptide; inhibition, % at 10.7 µM; actives 0.14% (n = 360,000);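 active = mean inhibition of at least 70% across replicates, with every replicate also reaching that level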
Target sequence (P26447 whole entry, looked up): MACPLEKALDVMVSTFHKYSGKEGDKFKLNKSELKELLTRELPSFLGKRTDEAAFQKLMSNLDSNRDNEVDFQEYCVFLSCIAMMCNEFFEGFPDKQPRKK
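Material: human S100A4 monomer with TAMRA-labelled myosin IIA peptide; buffer or medium: HEPES pH 7.2 with CaCl2, KCl, NaCl, DTT, Triton; compound dosing: one concentration per compound; schedule: 5 min incubation before reading; benchmarks: neutral control DMSO, positive control TFP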
The depositor's hits bear a star; [ ] = another dose, or the depositor's remark. In the library only some 2.6% were active in any assay of this set; here they are far more common.

How did C=CCOc1c(Br)cc(CNn2c(C)n[nH]c2=S)cc1OCC do in these assays?
Ecoli rRNA inh: -31*; miR122 inh: 4; FN deposition inh: 3; HIV Env fusion: 8; Vif inh: -2; S100A4 inh HTS: -4

What do the screens show for `CC(C)(C)NS(=O)(=O)c1ccc(NC(=S)NC(=O)C2CC2)cc1`?
Ecoli rRNA inh: -17; miR122 inh: 196*; FN deposition inh: -3; HIV Env fusion: 9; Vif inh: -7; S100A4 inh HTS: 5

What do the screens show for `C[C@@H]1CCCCO[C@H](CN(C)S(=O)(=O)c2cccs2)[C@@H](C)CN([C@@H](C)CO)C(=O)c2cc(NC(=O)C3CCCCC3)ccc2O1`?
Ecoli rRNA inh: -2; miR122 inh: 12[16.7 µM]; HIV Env fusion: -73[16.7 µM]; S100A4 inh HTS: -6

Results for Cc1cccc(N2C(=O)N3[C@H](c4ccc(Br)cc4)[C@@H]4C(=O)N(C(C)(C)C)C(=O)[C@@H]4[C@]3(C)C2=O)c1 ?
Ecoli rRNA inh: -9; miR122 inh: 0; HIV Env fusion: 112*; Vif inh: 7; S100A4 inh HTS: 1

Results for CNC[C@H]1Oc2c(NC(=O)Nc3ccc(C(F)(F)F)cc3)cccc2C(=O)N([C@@H](C)CO)C[C@H]1C ?
Ecoli rRNA inh: -58; miR122 inh: -1[16.7 µM]; FN deposition inh: 8; HIV Env fusion: 63*[16.7 µM]; S100A4 inh HTS: 93*

What do the screens show for `O=C(O)c1ccc(S(=O)(=O)c2ccc3c(c2)C(=O)N(c2ccc(Br)cc2)C3=O)cc1`?
Ecoli rRNA inh: 5; FN deposition inh: 3; HIV Env fusion: -9; Vif inh: 66*; S100A4 inh HTS: 1

Results for C[C@H]1CN([C@@H](C)CO)C(=O)c2cc(NS(=O)(=O)c3cccs3)ccc2O[C@H]1CN(C)Cc1ccncc1 ?
Ecoli rRNA inh: 1; miR122 inh: -7[16.7 µM]; S100A4 inh HTS: -5

How did Cc1ccsc1C(=O)OCC(=O)Nc1ccc(Cl)cn1 do in these assays?
Ecoli rRNA inh: -23*; miR122 inh: -4; FN deposition inh: -1; Vif inh: -4; S100A4 inh HTS: 1

Results for CC(=O)N(C)C[C@H]1Oc2cc(-c3ccccc3C)ccc2S(=O)(=O)N([C@H](C)CO)C[C@@H]1C ?
Ecoli rRNA inh: -2; miR122 inh: -7[16.7 µM]; HIV Env fusion: -6[16.7 µM]; S100A4 inh HTS: 48

Results for COc1ccc(Cl)cc1NC(=O)NC(C)C ?
Ecoli rRNA inh: 5; FN deposition inh: -9; HIV Env fusion: 7; Vif inh: -2; S100A4 inh HTS: -2

Results for CC/C(O)=C1\C(=O)CCCC1=NCCc1c(C)[nH]c2ccc(C)cc12 ?
Ecoli rRNA inh: 1; miR122 inh: 0; FN deposition inh: 5; HIV Env fusion: 5; Vif inh: 2; S100A4 inh HTS: 2

What do the screens show for `Cc1noc(C)c1S(=O)(=O)Nc1cccc2c1O[C@@H](CN(C)Cc1ccc(C(F)(F)F)cc1)[C@@H](C)CN([C@H](C)CO)C2=O`?
Ecoli rRNA inh: 4; miR122 inh: 5[16.7 µM]; FN deposition inh: 2; HIV Env fusion: 17[16.7 µM]; S100A4 inh HTS: -22

Results for CCc1c(C)sc2nc3c(C(=O)N4CCOCC4)cc(C(=O)c4ccccc4O)cn3c(=O)c12 ?
Ecoli rRNA inh: 19; miR122 inh: 8; FN deposition inh: 0; HIV Env fusion: 8; Vif inh: -4; S100A4 inh HTS: 1

How did COC(=O)[C@]12C[C@H](CC(=O)NCc3cccs3)C(=O)N(CCC3=CCCCC3)C1=C[C@H](C(C)(C)C)O[C@@H]2C do in these assays?
Ecoli rRNA inh: 12; FN deposition inh: -4; HIV Env fusion: 76*; S100A4 inh HTS: 2

Results for CCc1ccccc1NC(=O)c1cc([N+](=O)[O-])ccc1N1CCOCC1 ?
Ecoli rRNA inh: 10; miR122 inh: -1; FN deposition inh: 8; HIV Env fusion: -15; Vif inh: -4; S100A4 inh HTS: -13

What do the screens show for `Cc1ccc(NC(=S)/C(=C(\[O-])c2ccc(Cl)s2)[n+]2cccc(CO)c2)cc1C`?
Ecoli rRNA inh: -1; miR122 inh: -2; FN deposition inh: -11; HIV Env fusion: 15; Vif inh: -2; S100A4 inh HTS: 18

How did CCCCn1c(-c2ccncc2)nc2c1c(=O)[nH]c(=O)n2CC(C)C do in these assays?
miR122 inh: -6; Vif inh: 57*

What do the screens show for `COc1ccc(NS(=O)(=O)c2cc(S(C)(=O)=O)ccc2C)cc1`?
FN deposition inh: 0; HIV Env fusion: -3; Vif inh: 1; S100A4 inh HTS: -4

Results for COc1ccc(OC(F)(F)F)cc1CC1(C)C(=O)Nc2ccc(-c3ccsc3)cc21 (stereo unspecified) ?
Ecoli rRNA inh: 5; miR122 inh: -5; FN deposition inh: -2; HIV Env fusion: 58*; Vif inh: -17; S100A4 inh HTS: -1

What do the screens show for `COc1ccc(CNC(=O)C[C@@H]2CC[C@@H](NC(=O)c3cccc(F)c3)[C@@H](CO)O2)cc1`?
Ecoli rRNA inh: 0; FN deposition inh: 5; HIV Env fusion: 2[16.7 µM]; S100A4 inh HTS: 65

How did CC(=O)c1cc2c(cc1NC(=O)CN1CCCCCCC1)OCO2 do in these assays?
miR122 inh: 7; FN deposition inh: -5; HIV Env fusion: -130; Vif inh: -18

How did CC(C)COc1ccc(C(=O)NC(Cc2c[nH]c3ccccc23)C(=O)NN)cc1 (stereo unspecified) do in these assays?
Ecoli rRNA inh: -35*; FN deposition inh: -4; HIV Env fusion: 0; Vif inh: 10; S100A4 inh HTS: -8

Results for CCOCCCNc1ncnc2c1[nH]c1ccccc12 ?
miR122 inh: 3; Vif inh: -14

How did C[C@H]1CN([C@@H](C)CO)C(=O)c2cc(NC(=O)CCC(F)(F)F)ccc2O[C@H]1CN(C)C(=O)Nc1cccc2ccccc12 do in these assays?
Ecoli rRNA inh: 0; miR122 inh: 13[16.7 µM]; HIV Env fusion: 9[16.7 µM]; S100A4 inh HTS: -10

How did C[C@@H]1CN([C@H](C)CO)S(=O)(=O)c2ccc(-c3ccc(F)cc3)cc2O[C@H]1CN(C)C(=O)C1CC1 do in these assays?
Ecoli rRNA inh: 0; miR122 inh: 12[16.7 µM]; FN deposition inh: -3; HIV Env fusion: -5[16.7 µM]

Results for CC(C)NC(=O)Nc1ccc2c(c1)C(=O)N([C@@H](C)CO)C[C@H](C)[C@@H](CN(C)Cc1ccc(Oc3ccccc3)cc1)O2 ?
Ecoli rRNA inh: -5; miR122 inh: -6[16.7 µM]; FN deposition inh: 17; S100A4 inh HTS: 5
